Experiments:
Type in all cases: functional
MOLT-4 = assay: Cytotoxicity against human MOLT4 cells assessed as cell growth at 1 uM after 48 hrs by sulforhodamine B assay; details: MOLT-4, 48 h, read-out: Activity
T47D [1] = assay: Cytotoxicity against human T47D cells assessed as cell growth at 0.1 uM after 48 hrs by sulforhodamine B assay; details: read-out: Activity
[2] = Cytotoxicity against human Hs 578T cells assessed as cell growth at 0.01 uM after 48 hrs by sulforhodamine B assay; details: read-out: Activity
How it was run: (§1)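 Five-dose NCI panel run at 0.01, 0.1, 1, 10 and 100 µM. Cells were in RPMI 1640 with 5% FBS and 2 mM L-glutamine, seeded at 5000–40,000 cells/well and pre-incubated 24 h. Drug was diluted from a DMSO stock into medium with 50 µg/ml gentamicin. Exposure was 48 h at 37 °C, 5% CO2. Cells were fixed with cold TCA and stained with 0.4% SRB, read at 515 nm. Percent growth came from time-zero, control and test absorbances.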

OVCAR-8 = assay: Cytotoxicity against human OVCAR8 cells assessed as cell growth at 10 uM after 48 hrs by sulforhodamine B assay; details: OVCAR-8, 48 h, read-out: Activity
OVCAR-5 = assay: Cytotoxicity against human OVCAR5 cells assessed as cell growth at 1 uM after 48 hrs by sulforhodamine B assay; details: OVCAR-5, 48 h, read-out: Activity
[3] = Cytotoxicity against human Hs 578T cells assessed as cell growth at 10 '-5 M after 48 hrs by sulforhodamine B assay; details: read-out: Activity
How it was run: (§2)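 Primary one-dose screen across the NCI 60-line panel at 10 µM. Cells were grown in RPMI 1640 with 5% FBS and 2 mM L-glutamine and held 24 h before drug. Drug was diluted from a DMSO concentrate. Exposure was 48 h at 37 °C, 5% CO2. Cells were fixed with TCA and stained with SRB, with absorbance read at 515 nm. Percent growth was calculated against time-zero and untreated control.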

U-251 = assay: Growth inhibition of human U251 cells after 48 hrs by sulforhodamine B assay; details: U-251, 48 h
How it was run: (§3)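 Adherent NCI-60 lines were grown in RPMI 1640 with 5% FBS and 2 mM L-glutamine, plated at 5000–40,000 cells/well and preincubated 24 h. They were then exposed to five concentrations (0.01–100 µM, from a DMSO stock) for 48 h at 37 °C, 5% CO2. Cells were fixed with cold TCA (10% final, 60 min, 4 °C) and stained with 0.4% SRB. Dye was solubilized in 10 mM Tris base and A515 read. GI50 was derived from time-zero, control and treated absorbances.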

UO-31 = assay: Cytotoxicity against human UO31 cells assessed as cell growth at 10 uM after 48 hrs by sulforhodamine B assay; details: UO-31, 48 h, read-out: Activity
M14 = assay: Cytotoxicity against human M14 cells assessed as cell growth at 0.01 uM after 48 hrs by sulforhodamine B assay; details: M14, 48 h, read-out: Activity
CAKI-1 [4] = assay: Growth inhibition of human Caki1 cells after 48 hrs by sulforhodamine B assay; details: CAKI-1, 48 h; for CC50: read-out: LC50 (the source's name); how it was run: as §3
SK-MEL-5 = assay: Cytotoxicity against human SK-MEL-5 cells assessed as cell growth at 0.1 uM after 48 hrs by sulforhodamine B assay; details: SK-MEL-5, 48 h, read-out: Activity
EKVX [5] = assay: Cytotoxicity against human EKVX cells assessed as cell growth at 100 uM after 48 hrs by sulforhodamine B assay; details: read-out: Activity; how it was run: as §1
NCI-H522 = assay: Cytotoxicity against human NCI-H522 cells assessed as cell growth at 10 uM after 48 hrs by sulforhodamine B assay; details: NCI-H522, 48 h, read-out: Activity
MDA-MB-231 [6] = assay: Cytotoxicity against human MDA-MB-231 cells assessed as cell growth at 10 uM after 48 hrs by sulforhodamine B assay; details: MDA-MB-231, 48 h, read-out: Activity
MDA-MB-468 = assay: Cytotoxicity against human MDA-MB-468 cells assessed as cell growth at 10 '-5 M after 48 hrs by sulforhodamine B assay; details: MDA-MB-468, 48 h, read-out: Activity
[7] = Cytotoxicity against human Hs 578T cells assessed as cell growth at 10 uM after 48 hrs by sulforhodamine B assay; details: read-out: Activity; how it was run: as §1
786-0 = assay: Cytotoxicity against human 786-0 cells assessed as cell growth at 100 uM after 48 hrs by sulforhodamine B assay; details: 786-0, 48 h, read-out: Activity
How it was run: (§4)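 NCI-60 five-dose screen. Cells were grown in RPMI 1640 with 5% FBS and 2 mM L-glutamine and preincubated 24 h. Compound (DMSO stock) was tested at 0.01, 0.1, 1, 10 and 100 µM for 48 h at 37 °C. Cells were fixed in situ with cold TCA (final 10%) and stained with 0.4% SRB. A515 was read, and percent growth was calculated against time-zero and control plates.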

CAKI-1 [8] = assay: Cytotoxicity against human Caki1 cells assessed as cell growth at 10 uM after 48 hrs by sulforhodamine B assay; details: CAKI-1, 48 h, read-out: Activity; how it was run: as §4
TK-10 = assay: Cytotoxicity against human TK10 cells assessed as cell growth at 1 uM after 48 hrs by sulforhodamine B assay; details: TK-10, 48 h, read-out: Activity
SW-620 = assay: Growth inhibition of human SW620 cells after 48 hrs by sulforhodamine B assay; details: SW-620, 48 h; for CC50: read-out: LC50 (the source's name); how it was run: as §3
MDA-MB-231 [9] = assay: Cytotoxicity against human MDA-MB-231 cells assessed as cell growth at 0.01 uM after 48 hrs by sulforhodamine B assay; details: MDA-MB-231, 48 h, read-out: Activity
T47D [10] = assay: Cytotoxicity against human T47D cells assessed as cell growth at 100 uM after 48 hrs by sulforhodamine B assay; details: read-out: Activity
SK-MEL-28 = assay: Cytotoxicity against human SK-MEL-28 cells assessed as cell growth at 0.01 uM after 48 hrs by sulforhodamine B assay; details: SK-MEL-28, 48 h, read-out: Activity
HCT-15 [11] = assay: Cytotoxicity against human HCT15 cells assessed as cell growth at 10 '-5 M after 48 hrs by sulforhodamine B assay; details: HCT-15, 48 h, read-out: Activity; how it was run: as §2
HCT-15 [12] = assay: Cytotoxicity against human HCT15 cells assessed as cell growth at 10 uM after 48 hrs by sulforhodamine B assay; details: HCT-15, 48 h, read-out: Activity; how it was run: as §1
DU-145 = assay: Cytotoxicity against human DU145 cells assessed as cell growth at 100 uM after 48 hrs by sulforhodamine B assay; details: DU-145, 48 h, read-out: Activity; how it was run: as §1
SK-OV-3 = assay: Growth inhibition of human SKOV3 cells after 48 hrs by sulforhodamine B assay; details: SK-OV-3, 48 h; how it was run: as §3
EKVX [13] = assay: Cytotoxicity against human EKVX cells assessed as cell growth at 1 uM after 48 hrs by sulforhodamine B assay; details: read-out: Activity; how it was run: as §1
NCI-H460 = assay: Cytotoxicity against human NCI-H460 cells assessed as cell growth at 0.01 uM after 48 hrs by sulforhodamine B assay; details: NCI-H460, 48 h, read-out: Activity

SMILES	growth at 1 µM (MOLT-4)	growth at 0.1 µM (T47D [1])	growth at 0.01 µM [2]	growth at 10 µM (OVCAR-8)	growth at 1 µM (OVCAR-5)	growth at 10 µM [3]	GI50 (U-251)	TGI (U-251)	growth at 10 µM (UO-31)	growth at 0.01 µM (M14)	GI50 (CAKI-1 [4])	TGI (CAKI-1 [4])	CC50 (CAKI-1 [4])	growth at 0.1 µM (SK-MEL-5)	growth at 100 µM (EKVX [5])	growth at 10 µM (NCI-H522)	growth at 10 µM (MDA-MB-231 [6])	growth at 10 µM (MDA-MB-468)	growth at 10 µM [7]	growth at 100 µM (786-0)	also measured
Cc1ccc2nc(Nc3c(C)cccc3C)sc2c1	76%	96%	92%	67%	79%	54.1%	25400 nM	> 100000 nM	49%	106%	564 nM	> 100000 nM	> 100000 nM	92%	53%	28%	22%	2.04%	40%	60%	LC50 (U-251): > 100000 nM; growth at 10 µM (CAKI-1 [8]): 27%; growth at 1 µM (TK-10): 82%; GI50 (SW-620): 949 nM; TGI (SW-620): > 100000 nM; CC50 (SW-620): > 100000 nM; growth at 0.01 µM (MDA-MB-231 [9]): 85%; growth at 100 µM (T47D [10]): 46%; growth at 0.01 µM (SK-MEL-28): 94%; growth at 10 µM (HCT-15 [11]): 19.9%; growth at 10 µM (HCT-15 [12]): 23%; growth at 100 µM (DU-145): 65%; LC50 (SK-OV-3): > 100000 nM; TGI (SK-OV-3): > 100000 nM; growth at 1 µM (EKVX [13]): 62%; growth at 0.01 µM (NCI-H460): 102%
Clc1cccc(Cl)c1Nc1nc2cccc(Cl)c2s1	52%	102%	87%	-71%	79%	-11.4%	1310 nM	2790 nM	-91%	103%	259 nM	1460 nM	4230 nM	90%	-73%	-71%	-93%	-25.6%	-41%	-90%	growth at 10 µM (CAKI-1 [8]): -90%; growth at 1 µM (TK-10): 59%; GI50 (SW-620): 1320 nM; TGI (SW-620): 2780 nM; CC50 (SW-620): 5860 nM; growth at 0.01 µM (MDA-MB-231 [9]): 92%; growth at 100 µM (T47D [10]): -64%; growth at 0.01 µM (SK-MEL-28): 93%; growth at 10 µM (HCT-15 [11]): -42.5%; growth at 10 µM (HCT-15 [12]): -85%; growth at 100 µM (DU-145): -85%; GI50 (SK-OV-3): 1600 nM; LC50 (SK-OV-3): 5950 nM; TGI (SK-OV-3): 3080 nM; growth at 1 µM (EKVX [13]): 15%; growth at 0.01 µM (NCI-H460): 102%

Reference: ChEMBL document CHEMBL2040734, “Benzothiazoles: search for anticancer agents” (2012)
